# pEC50: −log10 of the molar value.
# How the values were obtained:
# [1] = molecular target: T1, Beta-3 adrenergic receptor (Homo sapiens, UniProt P13945); assay: Agonist activity at human beta-3 adrenergic receptor expressed in CHO cells assessed as cAMP accumulation; format: functional, cell-based
# In short: (§1)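 cAMP accumulation measured in CHO cells expressing the cloned human receptor subtype. Potency given as pEC50; Emax is the fitted maximal response of the concentration-response, expressed as percent of the maximal response to R-(−)-isoproterenol. Values are from n ≥ 3 experiments unless noted (some n = 2), with standard deviation within 10%.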
# Target sequence in this assay (P13945 whole entry): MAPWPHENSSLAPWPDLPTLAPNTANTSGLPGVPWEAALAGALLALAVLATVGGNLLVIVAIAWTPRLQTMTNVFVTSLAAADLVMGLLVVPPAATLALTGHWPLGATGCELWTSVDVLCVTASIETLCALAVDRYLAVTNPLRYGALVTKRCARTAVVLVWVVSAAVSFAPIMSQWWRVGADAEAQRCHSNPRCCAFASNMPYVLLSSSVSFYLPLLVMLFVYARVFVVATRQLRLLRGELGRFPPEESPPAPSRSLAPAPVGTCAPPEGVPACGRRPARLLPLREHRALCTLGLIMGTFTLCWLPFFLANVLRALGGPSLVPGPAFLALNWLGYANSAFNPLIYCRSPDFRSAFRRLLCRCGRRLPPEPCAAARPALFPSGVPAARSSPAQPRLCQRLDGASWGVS
# [2] = molecular target: T2, Beta-2 adrenergic receptor (Homo sapiens, UniProt P07550); assay: Agonist activity at human beta-2 adrenergic receptor expressed in CHO cells assessed as cAMP accumulation; format: functional, cell-based; in short: as §1
# Target sequence in this assay (P07550 whole entry): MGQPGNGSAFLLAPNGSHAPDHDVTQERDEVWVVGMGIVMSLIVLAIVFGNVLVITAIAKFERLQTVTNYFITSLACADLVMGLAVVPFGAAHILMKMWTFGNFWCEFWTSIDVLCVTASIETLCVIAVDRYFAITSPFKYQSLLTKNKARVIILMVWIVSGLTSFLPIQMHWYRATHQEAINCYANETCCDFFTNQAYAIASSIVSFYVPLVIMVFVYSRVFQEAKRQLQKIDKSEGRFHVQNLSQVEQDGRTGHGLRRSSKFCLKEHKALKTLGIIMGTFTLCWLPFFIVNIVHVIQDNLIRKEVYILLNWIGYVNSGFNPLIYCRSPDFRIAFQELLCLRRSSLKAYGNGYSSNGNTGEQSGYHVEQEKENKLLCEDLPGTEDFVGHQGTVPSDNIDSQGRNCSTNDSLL
# [3] = molecular target: T3, Beta-1 adrenergic receptor (Homo sapiens, UniProt P08588); assay: Agonist activity at human beta-1 adrenergic receptor expressed in CHO cells assessed as cAMP accumulation; format: functional, cell-based; in short: as §1
# Target sequence in this assay (P08588 whole entry): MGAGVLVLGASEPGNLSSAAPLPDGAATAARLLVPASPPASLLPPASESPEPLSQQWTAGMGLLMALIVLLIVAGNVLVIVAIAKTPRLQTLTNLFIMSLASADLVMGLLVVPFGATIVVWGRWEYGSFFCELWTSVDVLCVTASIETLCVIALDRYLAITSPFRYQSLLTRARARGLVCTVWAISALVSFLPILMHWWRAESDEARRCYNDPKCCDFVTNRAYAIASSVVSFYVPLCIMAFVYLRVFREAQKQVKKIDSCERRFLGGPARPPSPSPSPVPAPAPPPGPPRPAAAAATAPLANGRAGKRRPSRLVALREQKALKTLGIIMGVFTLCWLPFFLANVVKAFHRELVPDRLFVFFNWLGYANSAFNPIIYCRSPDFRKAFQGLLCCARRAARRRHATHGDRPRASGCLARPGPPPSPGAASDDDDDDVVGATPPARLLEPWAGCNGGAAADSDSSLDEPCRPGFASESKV
# [4] = molecular target: T1, Beta-3 adrenergic receptor; assay: Agonist activity at human beta-3 adrenergic receptor expressed in CHO cells assessed as cAMP accumulation relative to R-(-)-isoproterenol; format: functional, cell-based; in short: as §1
# Target sequence in this assay (P13945 whole entry, looked up): as the sequence (P13945 whole entry) above
# [5] = molecular target: T2, Beta-2 adrenergic receptor; assay: Agonist activity at human beta-2 adrenergic receptor expressed in CHO cells assessed as cAMP accumulation relative to R-(-)-isoproterenol; format: functional, cell-based; in short: as §1
# Target sequence in this assay (P07550 whole entry, looked up): as the sequence (P07550 whole entry) above
# [6] = molecular target: T3, Beta-1 adrenergic receptor; assay: Agonist activity at human beta-1 adrenergic receptor expressed in CHO cells assessed as cAMP accumulation relative to R-(-)-isoproterenol; format: functional, cell-based; in short: as §1
# Target sequence in this assay (P08588 whole entry, looked up): as the sequence (P08588 whole entry) above
# [7] = species on record: Homo sapiens; assay: Selectivity ratio of pEC50 for human beta3 adrenergic receptor over beta-2 adrenergic receptor
# In short: (§2)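 Ratio of […]. pEC50 values come from cAMP accumulation in CHO cells expressing cloned human β1, β2 or β3 receptors.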
# [8] = species on record: Homo sapiens; assay: Selectivity ratio of pEC50 for human beta-3 adrenergic receptor over beta-1 adrenergic receptor; in short: as §2
# [9] = Plasma clearance in dog at 0.2 mg/kg, iv; format: ADME, organism-based, Canis lupus familiaris; parameters: dose 0.2 mg/kg, route intravenous
# In short: (§3)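 Single intravenous dose of 0.2 mg/kg. Plasma drug levels measured by LC–MS/MS, and clearance and half-life derived from them.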
# [10] = Half life in dog at 0.2 mg/kg, iv; format: ADME, organism-based, Canis lupus familiaris; parameters: dose 0.2 mg/kg, route intravenous; conditions: in vivo; in short: as §3
# [11] = test system: Mus musculus; assay: Reduction of glucose level in db/db mouse serum at 0.03 mg/kg, po bid for 14 days; format: functional
# In short: (§4)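 Male db/db mice, 60 days old at the start of dosing, 10 per group. Dosed by oral gavage twice daily for 14 days in 0.025 M methanesulfonic acid vehicle, with dosing solutions prepared fresh daily. Day 0 baseline taken from 10 exsanguinated mice. Mice were sacrificed on days 7 and 14, and serum glucose was measured on an automated chemistry analyzer against vehicle-treated mice.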
# [12] = test system: Mus musculus; assay: Reduction of glucose level in db/db mouse serum at 0.1 mg/kg, po bid for 14 days; format: functional; in short: as §4
# [13] = test system: Mus musculus; assay: Reduction of glucose level in db/db mouse serum at 0.3 mg/kg, po bid for 14 days; format: functional; in short: as §4
# [14] = test system: Mus musculus; assay: Reduction of glucose level in db/db mouse serum at 1 mg/kg, po bid for 14 days; format: functional; in short: as §4
Structure (SMILES),pEC50 [1],pEC50 [2],pEC50 [3],Emax [4] [%],Emax [5] [%],Emax [6] [%],Selectivity ratio [7],Selectivity ratio [8],clearance [9] [mL/min/kg],half-life [10] [h],Activity [11] [mg/dL],Activity [12] [mg/dL],Activity [13] [mg/dL],Activity [14] [mg/dL]
C[C@H](CNc1ccc(CCC(=O)O)cc1)NC[C@H](O)c1cccc(Cl)c1,,,,,,,16,10,,,,,,
C[C@H](CNc1cccc(-c2occc2C(=O)O)c1)NC[C@H](O)c1cccc(Cl)c1,9.60,6.90,7.00,87,38,14,500,400,5.3,≤ 1,,,,
C[C@H](CNc1ccc(-c2ocnc2C(=O)O)cc1)NC[C@H](O)c1cccc(Cl)c1,8.90,6.40,7.60,90,55,24,320,20,5.3,≤ 1,,,,
O=C(O)c1ccoc1-c1cccc(NCCNC[C@H](O)c2cccc(Cl)c2)c1,8.10,5.60,5.30,91,< 5,< 5,320,630,0.65,6.1,376,255,191,183
C[C@H](CNc1ccc(CC(=O)O)cc1)NC[C@H](O)c1cccc(Cl)c1,,,,,,,3,5,,,,,,
C[C@H](CNc1ccc(-c2occc2C(=O)O)cc1)NC[C@H](O)c1cccc(Cl)c1,9.50,7.10,7.70,85,36,18,250,63,5.3,≤ 1,,,,
C[C@H](CNc1cccc(-c2ocnc2C(=O)O)c1)NC[C@H](O)c1cccc(Cl)c1,8.40,6.50,6.40,102,49,14,79,100,5.3,≤ 1,,,,
C[C@H](CNc1cccc(-c2nc(C(=O)O)cs2)c1)NC[C@H](O)c1cccc(Cl)c1,9.10,6.80,7.10,97,48,21,200,100,5.3,≤ 1,,,,

# Continued by rising pEC50 [1], values first:
pEC50 [1],pEC50 [2],pEC50 [3],Emax [4] [%],Emax [5] [%],Emax [6] [%],Selectivity ratio [7],Selectivity ratio [8],clearance [9] [mL/min/kg],half-life [10] [h],Structure (SMILES),Activity [11] [mg/dL],Activity [12] [mg/dL],Activity [13] [mg/dL],Activity [14] [mg/dL]
7.80,6.90,6.80,115,39,30,8,10,,,C[C@H](CNc1cccc(-c2nc(C(=O)O)co2)c1)NC[C@H](O)c1cccc(Cl)c1,,,,
7.80,7.00,7.90,92,53,23,6,0.8,,,C[C@H](CNc1ccc(-c2nc(C(=O)O)co2)cc1)NC[C@H](O)c1cccc(Cl)c1,,,,
8.20,7.30,7.70,100,41,21,8,3,,,C[C@H](CNc1ccc(-c2nc(C(=O)O)cs2)cc1)NC[C@H](O)c1cccc(Cl)c1,,,,
8.70,7.00,7.00,97,76,20,50,50,,,C[C@H](CNc1cccc(-c2csc(C(=O)O)n2)c1)NC[C@H](O)c1cccc(Cl)c1,,,,
8.80,7.30,7.92,100,63,19,32,8,,,C[C@H](CNc1ccc(-c2csc(C(=O)O)n2)cc1)NC[C@H](O)c1cccc(Cl)c1,,,,
8.90,5.30,5.40,103,< 5,< 2,4000,3200,1.5,1.6,O=C(O)c1ccsc1-c1cccc(NCCNC[C@H](O)c2cccc(Cl)c2)c1,,,,
9.40,6.20,7.00,96,19,14,1600,250,,,C[C@H](CNc1ccc(-c2sccc2C(=O)O)cc1)NC[C@H](O)c1cccc(Cl)c1,,,,
10.20,6.10,5.90,85,9,< 7,13000,20000,5.3,≤ 1,C[C@H](CNc1cccc(-c2sccc2C(=O)O)c1)NC[C@H](O)c1cccc(Cl)c1,,,,

# Reference: ChEMBL document CHEMBL1140647, “Synthesis and evaluation of potent and selective beta3 adrenergic receptor agonists containing heterobiaryl carboxylic acids” (Bioorg Med Chem Lett, 2007)
